From PubChem
This is a sample that favours compounds with a hit; in the whole collection about 1.8% have one here.
LMPTP inh: LMPTP (human) inhibition; P24666; inhibition, % at 20 µM; recombinant LMPTP-A, OMFP fluorogenic substrate, fluorescence intensity; AID 651560; 360,000 tested, 0.22% active;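 active = compounds that cut the enzyme signal by at least half of the control window in the single-dose screen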;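 also: plate controls were DMSO wells with enzyme plus substrate for no effect and substrate without enzyme for full effect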
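Buffer or medium: Bis-Tris pH 6.0, DTT, detergent; Assay system: LMPTP-A enzyme; Quantity: 0.625 nM enzyme; Detection: endpoint fluorescence intensity; Times: 50 min dark incubation at room temperature; Controls: substrate-only low control, DMSO enzyme-plus-substrate high control; Doses: single 20 µM dose; Read-out: percent inhibition versus substrate-only and uninhibited controls; Reagent: 400 µM OMFP.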
DNMT1 block: DNMT1 (human) enzyme inhibition; P26358; DNMT1 molecular beacon, Hinp1I cleavage, fluorescence; inhibition (reported as % activation of signal), % at 10 µM; 360,000 tested, 0.83% active; in the data active = inhibition above about 50%
Scp-1 inhibitor: inhibitors of human Scp-1 phosphatase | Q9GZU7 | Recombinant Scp1, phosphopeptide, malachite green phosphate absorbance | inhibition, % at 20 µM | 340,000 tested, 0.88% active | AID 493091;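 active = inhibition above about 50% at 20 µM, limit read from the data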;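 also: plate controls were DMSO wells with enzyme for no effect and wells lacking enzyme for full effect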
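Material – SCP-1 phosphatase catalytic domain, residues 76-261 · Buffer or medium – Acidic Tris acetate buffer with magnesium and detergent · Also added – Phospho 17-mer peptide substrate · Compound – single 20 µM dose, 1% DMSO · Times – 45 min room-temperature reaction, 5 min colour, 30 min stabiliser · Technique – Phosphate-binding colour reagent, absorbance read at 630 nm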
STEP block: STEP (human) phosphatase inhibition | recombinant STEP, OMFP fluorogenic substrate, fluorescence | inhibition, % at 20 µM | 360,000 tested, 0.25% active | AID 588621;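 active = inhibition at 20 µM, scaled per plate between control wells, above about 37%, limit read from the data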;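 also: 0% = DMSO with enzyme and substrate and 100% = substrate only without enzyme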
Target sequence (P54829 whole entry, looked up): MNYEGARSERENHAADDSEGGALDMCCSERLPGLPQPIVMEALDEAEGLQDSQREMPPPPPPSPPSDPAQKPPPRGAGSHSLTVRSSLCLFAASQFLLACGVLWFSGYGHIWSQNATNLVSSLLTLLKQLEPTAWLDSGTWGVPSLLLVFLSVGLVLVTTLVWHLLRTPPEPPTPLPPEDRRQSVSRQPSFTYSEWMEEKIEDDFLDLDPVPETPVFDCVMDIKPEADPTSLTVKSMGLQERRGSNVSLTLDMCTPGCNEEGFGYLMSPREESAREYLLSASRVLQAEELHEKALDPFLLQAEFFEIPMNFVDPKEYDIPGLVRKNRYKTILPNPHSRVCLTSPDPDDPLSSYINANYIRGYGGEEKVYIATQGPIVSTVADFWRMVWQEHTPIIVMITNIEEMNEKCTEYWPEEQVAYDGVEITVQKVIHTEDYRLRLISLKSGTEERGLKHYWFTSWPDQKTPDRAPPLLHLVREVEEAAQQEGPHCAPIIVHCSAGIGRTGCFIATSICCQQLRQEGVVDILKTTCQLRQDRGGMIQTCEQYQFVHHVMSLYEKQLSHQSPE
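System: STEP (striatal-enriched tyrosine phosphatase) enzyme, cell-free; medium: Bis-Tris pH 6.0 buffer with DTT, detergent; dosing: 20 µM, 1% DMSO; times: reaction 20 min, ambient temperature; detection: fluorescence, 480/540 nm; read-out basis: normalized % inhibition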
SUMO1 PPI mod: modulators of human SUMO1-mediated protein-protein interactions. P63165. SUMO1 binding to a labelled peptide, TR-FRET, 1 h. inhibition, % at 20 µM. 360,000 tested, 0.33% active. AID 602429; in the data active = inhibition above about 37%
Scp1 confirm: Scp-1 (human) inhibition, single-dose confirmed; shares compounds with Scp-1 inhibitor; recombinant SCP-1 catalytic domain, phosphate release, malachite green absorbance; inhibition, % at 20 µM; 2,500 tested, 61% active; AID 540281;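 also: plate controls were DMSO with enzyme for no effect and buffer wells lacking enzyme for full effect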
MG interference: interferes with malachite green readout, flagging false Scp-1 hits; AID 540313; apparent inhibition (interference), % at 20 µM; Colorimetric interference counterscreen, malachite green absorbance 630 nm; 2,500 tested, under 10 active; shares compounds with Scp-1 inhibitor;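 also: compounds added after enzyme reaction finished so only phosphate colour detection is probed; plate controls were DMSO wells with completed Scp-1 reaction for no effect and substrate wells lacking enzyme for full effect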
Scp1 DSF: validation of human Scp-1 inhibitors by thermal shift binding; Recombinant SCP1, Sypro Orange thermal shift Tm; 1,500 tested, 25% active; thermal shift relative to vanadate control, % at 40 µM; shares compounds with Scp-1 inhibitor; AID 540329;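 active = substances whose mean melting-temperature shift, as a percentage of the reference inhibitor's shift, reaches about 5.3%, limit read from the data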;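 also: 0% = Tm of DMSO wells and 100% = Tm with sodium orthovanadate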
DNMT1 inh conf: DNMT1 inhibition confirmation, single concentration; shares compounds with DNMT1 block; DNMT1 molecular beacon HinP1I cleavage, fluorescence; inhibition, % at 10 µM; 2,300 tested, 8% active; AID 602385;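 active = average inhibition of at least 30% in the single-concentration confirmation test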
Beacon interf: counter-screen for DNMT1 inhibitors: spectral interference | DNMT1 molecular beacon spectral interference counterscreen, fluorescence 485/520 | activation (fluorescence interference), % at 10 µM | 2,300 tested, 1% active | shares compounds with DNMT1 block;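 active = activation of at least 30% at 10 µM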;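 also: DNMT1 catalytic domain with a HinP1I cleavage step and a FAM/dabcyl DNA beacon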
STEP inh conf: confirmation of human STEP phosphatase inhibitors; shares compounds with STEP block; recombinant STEP, OMFP fluorogenic substrate, fluorescence; inhibition, % at 20 µM; 520 tested, 32% active; call rule not given here;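 also: 0% = enzyme with substrate plus DMSO and 100% = substrate without enzyme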
* = called active by the depositor; nt = no result given.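 The calls were made as follows, unless noted: active = inhibition of at least 30% at 20 µM; inactive = the rest.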

SMILES	LMPTP inh	DNMT1 block	Scp-1 inhibitor	STEP block	SUMO1 PPI mod	Scp1 confirm	MG interference	Scp1 DSF	STEP inh conf	others
Cc1ccc(/C=C/C(=O)NCc2ccccn2)o1	1	67*	72*	0	-2	59*	-13	3	nt	DNMT1 inh conf=6;Beacon interf=1
Cc1cccc(-c2cc3c(N=O)c4ccccc4c-3n[nH]2)c1	1	8	3	1	0	nt	nt	nt	nt
O=C(O)c1ccc(Nc2nc(-c3ccc([N+](=O)[O-])cc3)nc3ccccc23)cc1	63*	-4	82*	89*	-4	57*	-10	9.2*	15
CCOc1cc(/C=C2/NC(=O)NC2=O)cc(Br)c1OCc1ccc(C(=O)O)cc1	56*	-2	73*	96*	2	88*	-4	-50	23
O=c1[nH]cnc2ccc([N+](=O)[O-])cc12	0	0	-1	-3	-33	nt	nt	nt	nt
CC(C)[C@H]1C(=O)Nc2ccccc2N1C(=O)N[C@@H](Cc1ccccc1)C(=O)N[C@@H](C(=O)O)c1ccccc1	-2	2	-4	-3	1	nt	nt	nt	nt
COc1ccc(/C=C2\SC(=S)N(c3cccnc3)C2=O)cc1	2	2	-6	-1	0	nt	nt	nt	nt
O=C(CCc1ccccc1)NNC(=O)c1ccc(NC(=O)c2ccccc2)cc1	61*	29	57*	42*	0	74*	-14	-16	95*
CCNC(=O)C1(C)CCCN(C(=O)c2cc(C)n(C(C)(C)C)n2)C1 (configuration not stated)	-1	2	nt	-2	9	nt	nt	nt	nt
O=C(N/N=C\c1ccc(OC(=O)c2cccs2)cc1)c1ccc(Cl)cc1	94*	43	96*	94*	6	81*	-12	-24	6
CCN(c1ccccc1)S(=O)(=O)c1cc(C(=O)OC(C)C(=O)Nc2ccc3c(c2)OCCO3)ccc1C (configuration not stated)	23	29	81*	41*	6	63*	-16	7.5*	59*
Cc1nnn(-c2nonc2N)c1C(=O)N/N=C/c1ccccc1O	36	79*	51*	11	3	64*	-12	-4	nt	DNMT1 inh conf=12;Beacon interf=-1
CCOC(=O)[C@@H]1[C@H]2COc3ccc(Br)cc3[C@H]2N2C(=O)N(c3ccc(C(F)(F)F)cc3)C(=O)[C@]12C	1	-7	-14	0	3	nt	nt	nt	nt
O=C(CCN1C(=O)/C(=C/c2ccc(Cl)cc2)SC1=S)Nc1ccc(C(=O)O)cc1	75*	3	92*	49*	-5	69*	-14	-2	15
CC1(C(=O)NS(=O)(=O)c2cccs2)CCN1C(=O)C1CCCCC1 (configuration not stated)	-3	0	nt	-2	5	nt	nt	nt	nt
COc1ccc(CN(C)C(=O)CNC(=O)c2sc3ccccc3c2Cl)c(OC)c1	2	-6	nt	0	-6	nt	nt	nt	nt
Cc1nnc(NC(=O)C2CC(=O)N(c3ccc4c(c3)OCCO4)C2)s1 (configuration not stated)	0	6	1	-2	-4	nt	nt	nt	nt
CCOc1ccc(OCC)c(NC(=O)CSCCc2ccccn2)c1	1	1	-13	-4	-5	nt	nt	nt	nt
CC(CN1CCCC1)OC(=O)c1ccc(Cl)cc1 (configuration not stated)	-2	-1	21	-2	-1	nt	nt	nt	nt
Cc1ccc(S(=O)(=O)Cc2ccc(C(=O)O)o2)cc1	8	89*	86*	55*	10	50*	-21	7.9*	50*	DNMT1 inh conf=11;Beacon interf=1
